Rows were chosen to be rich in hits. Some 2.6% of all compounds tested hit in one or more screens of this group.
TCR-CD3 inh – human TCR-CD3 binding inhibition. TAMRA-labeled TCR probe fluorescence, biochemical. inhibition, % at 9.4 µM. hit rate 0.37% among 360,000; in the data active means inhibition above about 19%;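 further: recombinant mutant TCR 2C K166C tagged with TAMRA read by polarization; 0% = receptor in buffer alone and 100% = receptor with positive control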
mABHD4 FP – inhibitors of mouse ABHD4. Q8VD66. purified mABHD4, FP-Rh probe fluorescence polarization. inhibition, % at 8.92 µM. hit rate 0.54% among 370,000;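 active means inhibition exceeding the mean over every tested compound plus 3 SD, cut at about 30% in these data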;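 further: 0% = plate median of compound wells and 100% = S159A mutant with DMSO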
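assay system = mABHD4 protein | compound dosing = single nominal dose of 8.92 µM, 0.89% DMSO final | read-out basis = percent inhibition of probe binding, normalized to plate controls | schedule = Enzyme–compound pre-incubation 45 min, then probe 60 min, both 25 °C | detection = fluorescence polarization, excitation 525 nm, emission 598 nm, BODIPY TMR filters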
PRMT1 FP inh – blocks human protein arginine methyltransferase 1. Q99873. recombinant PRMT1, activity-based probe fluorescence polarization. inhibition, % at 2.79 µM. hit rate 1.3% among 370,000. AID 652257;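 active means inhibition above about 21% made by adding two undisclosed values, limit read from the data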
Target sequence (Q99873 whole entry, looked up): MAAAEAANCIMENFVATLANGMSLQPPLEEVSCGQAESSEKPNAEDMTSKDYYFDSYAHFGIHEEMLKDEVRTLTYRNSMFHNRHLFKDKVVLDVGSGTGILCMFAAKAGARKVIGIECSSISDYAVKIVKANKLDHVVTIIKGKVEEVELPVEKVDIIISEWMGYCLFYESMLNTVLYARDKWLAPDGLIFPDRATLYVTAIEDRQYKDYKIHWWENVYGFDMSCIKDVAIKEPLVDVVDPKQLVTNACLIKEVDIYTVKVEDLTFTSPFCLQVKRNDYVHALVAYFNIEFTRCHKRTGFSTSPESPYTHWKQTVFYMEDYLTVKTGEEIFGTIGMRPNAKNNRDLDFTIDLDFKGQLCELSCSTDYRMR
SIAE primary – inhibitors of human sialic acid acetylesterase SIAE; SIAE FP-Rh probe binding, fluorescence polarization; hit rate 0.69% among 370,000; inhibition, % at 9.66 µM; Q9HAT2;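 active means inhibition above a cutoff: mean of compounds within the control limits plus 3 SD of those, cut at about 17% in these data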;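 further: 0% = plate median of compound wells and 100% = probe without SIAE protein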
HTRA1 inh – HTRA1 (human) protease inhibition; hit rate 0.5% among 340,000; recombinant HTRA1, FP-rhodamine activity-based probe, fluorescence polarization; Q92743; inhibition, % at 5.96 µM; in the data active means inhibition above about 36%;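 further: 0% = enzyme with DMSO and 100% = wells lacking enzyme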
mABHD4 conf – confirmation of mouse ABHD4 inhibitors; shares compounds with mABHD4 FP; purified mABHD4, FP-Rh probe fluorescence polarization; inhibition, % at 8.92 µM; hit rate 55% among 1,800;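 active means mean inhibition across replicates above the hit cutoff set in the primary screen, cut at about 30% in these data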;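 further: 0% = wild-type ABHD4 with DMSO and 100% = catalytically dead S159A mutant with DMSO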
SIAE inh conf – human SIAE inhibition, confirmation. shares compounds with SIAE primary. SIAE FP-Rh activity-based probe, fluorescence polarization. inhibition, % at 9.66 µM. hit rate 13% among 2,300. AID 1117263;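 active means mean inhibition of the replicates above the hit cutoff set in the primary screen, cut at about 17% in these data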;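 further: 0% = SIAE with DMSO and probe and 100% = probe without SIAE; inhibitors lower polarization as more probe stays unbound to SIAE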
* = called active by the depositor; x = no result given.

SMILES	TCR-CD3 inh	mABHD4 FP	PRMT1 FP inh	SIAE primary	HTRA1 inh	SIAE inh conf	others
C=CCNC(=O)C1CC(=O)N(c2ccc(OCC(=O)Nc3ccc(C)cc3)cc2)C1 (stereo unspecified)	-4	1	0	-4	-3	x
O=C(CCc1c[nH]c2ccccc12)Nc1ccc(Nc2ccccc2)cc1	-8	9	4	17*	x	13
O=C1CC(N2CCSCC2)C(=O)N1c1ccccc1 (stereo unspecified)	-1	3	10	2	9	x
COc1ccccc1C(=O)Nc1nnc([C@@H]2C[C@H](O)[C@@H](CO)O2)s1	-7	0	2	-2	x	x
O=C(CCCCC(=O)Sc1ccccc1)Sc1ccccc1	3	-6	10	18*	-3	4
CN(C)CCCn1c(NCc2ccc3c(c2)OCO3)nc2ccccc21	3	1	1	18*	3	5
CN(C(=O)COC(=O)/C=C/c1cccs1)c1c(N)n(Cc2ccccc2)c(=O)[nH]c1=O	5	0	-1	-4	-2	x
O=C1CC2CCCC(C1)S2=O (stereo unspecified)	7	1	-6	-4	5	x
CC(C)(C)C(=O)CSc1nc2c(c(-c3cccs3)c1C#N)CCC2	6	1	3	-4	-29	x
CC1(C)CC(NC(=O)COc2ccc3c4c(c(=O)oc3c2)CCCC4)CC(C)(C)N1	1	5	-3	0	3	x
Cc1c(C(=O)O)sc(S(=O)(=O)N2CCN(C(=O)CCc3ccccc3)CC2)c1C(=O)O	-6	10	4	6	-7	x
N#Cc1ccccc1NCC(=O)N1CCN(S(=O)(=O)c2ccccc2)CC1	4	2	1	17*	-4	0
O=C(NN=Cc1cc(Br)c(O)c(Br)c1)c1ccccc1NS(=O)(=O)c1cccs1	12	34*	2	19*	9	9	mABHD4 conf=33*
O=C(Nc1nc2c(F)cc(F)cc2s1)c1ccco1	3	-3	-7	2	-5	x
NS(=O)(=O)c1ccc(NCc2cnc3ccccc3n2)cc1	5	2	0	4	5	x
C/C(=N/N=C1\SCC(=O)N1c1ccccc1)c1ccc(C)cc1	-3	4	2	-4	x	x
CN(C(=O)c1cccc(NC(=O)Cc2cccc(NC(=O)C3CCCN(C(=O)c4ccccc4)C3)c2)c1)C1CC1 (stereo unspecified)	-10	-1	3	4	7	x
CN(C(=O)COC(=O)/C=C/c1ccc2ccccc2n1)C1CCS(=O)(=O)C1 (stereo unspecified)	-5	-1	-1	-3	-1	x
Cc1cc(C)c2[nH]c(C(=O)N3CCC(n4nccc4NC(=O)C4CC4)CC3)c(C)c2c1	9	-2	-2	-3	-3	x
COc1ccc(N2CCN(c3ccc(NC(=O)/C=C\C(=O)O)cc3)CC2)cc1	11	36*	7	18*	32	4	mABHD4 conf=-7
COc1ccccc1C1C(C(C)=O)=C(C)N=c2s/c(=C\c3cc(OC)c(OC)c(OC)c3)c(=O)n21 (stereo unspecified)	-3	3	1	1	2	x
Cc1cccc(NC(=O)COC(=O)CSc2ccccc2)c1C	-1	4	3	2	1	x
CCN(Cc1nc2cc(Cl)ccc2c(=O)[nH]1)C(=O)c1nn(C)c(=O)c2ccccc12	1	-5	0	3	7	x
O=C(/C=C/c1ccco1)NC(=S)Nc1ccc(N2CCCC2)cc1	11	37*	25*	18*	25	7	mABHD4 conf=9
CN(C)c1ccc(NC(=O)Nc2ccc3c(c2)c(=O)n(C)n3Cc2ccc(Cl)cc2)cc1	-2	43*	15	27*	x	15	mABHD4 conf=26
SMILES	TCR-CD3 inh	mABHD4 FP	PRMT1 FP inh	SIAE primary	HTRA1 inh	SIAE inh conf	others
Cc1cc(Nc2ccccc2)n(-c2ccc(C(=O)O)cc2)n1	4	-3	-1	23*	6	-4
[O-][n+]1ccccc1C(O)CSc1ccccc1 (stereo unspecified)	5	1	-1	-7	x	x
CC1CCN(C(=O)CSc2nnc(CNC(=O)c3ccco3)o2)CC1	-2	0	-1	22*	2	1
CCOC(=O)c1c(C)[nH]c(C2=NNC(=Nc3ccc(OCC)cc3)SC2)c1C	-2	11	10	28*	25	1
CCOC(=O)c1c(CSc2ccc(C)cc2)n(C)c2cc(Br)c(O)c(CN(C)C)c12	0	40*	0	6	-2	x	mABHD4 conf=23
Nc1ccc(O)c(-c2nc3ccccc3s2)c1	5	29	5	9	25	x
Nc1[nH]c(C(=O)c2ccc(Br)cc2)c(-c2ccc3ccccc3c2)c1C(=O)NCCc1c[nH]c2ccccc12	-9	30*	2	10	x	x	mABHD4 conf=35*
NC1=C(c2ccc([N+](=O)[O-])cc2)C(=O)CO1	-1	-3	-2	3	-2	x
Nc1ccc2nc(-c3cccs3)[nH]c2c1	-11	31*	0	11	7	x	mABHD4 conf=30*
COc1ccc(-c2[nH]c(-c3cc(OC)c4c(c3)OCO4)nc2-c2ccccc2)cc1	6	15	2	26*	8	-2
COc1cccc(C(=O)NNC(=O)c2ccccc2)c1	0	-6	-2	6	-8	x
O=C(NNS(=O)(=O)c1ccc([N+](=O)[O-])cc1)c1ccc2ccccc2c1O	-7	31*	1	19*	5	2	mABHD4 conf=21
Fc1ccccc1-c1ccc(/C=N/Nc2nc3ccccc3[nH]2)o1	-5	40*	2	35*	18	35*	mABHD4 conf=46*
Cc1cc2ccccc2n1CCNC(=O)Cc1cccc2ccccc12	68*	46*	1	22*	36	-2	mABHD4 conf=-18
N#Cc1c(SCC(=O)Nc2nc3ccc(Br)cc3s2)sc2c(O)cc(=O)[nH]c12	15	-4	19	-49	-17	x
O=C(C1CC1)N1CCN(c2ccc(O)cc2)CC1	1	19	7	19*	1	4
O=C1CCC(NC(=O)c2ccccc2)C(=O)N1 (stereo unspecified)	9	0	0	-3	7	x
CNC(=O)NNC(=O)c1nc(-c2ccccc2)c(C)o1	-3	5	-1	1	x	x
COC(=O)c1cc(=O)nc(NN=C(C)C)s1	-2	-1	1	-1	x	x
COc1cccc(C(=O)CC(=O)C(=O)Nc2cc(OC)ccc2OC)c1	-6	32*	20	2	2	x	mABHD4 conf=8
O=C1N=c2ccccc2=C1c1sc(=S)n(-c2ccc(O)cc2)c1O	3	38*	17	22*	8	6	mABHD4 conf=25
Clc1ccccn1	-7	-4	2	-2	6	x

Screening data as filed in PubChem.
